This is a sample that favours compounds with a hit; in the whole collection about 3.7% have one here.
KCNQ1 act – potentiates or activates the human KCNQ1 potassium channel; P51787; CHO-K1 KCNQ1, thallium flux FluxOR fluorescence; hits give high values; B-score at 10 µM; hit rate 0.35% among 310,000; AID 2648;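 active = fluorescence ratio B-score, a plate-corrected score, at least three library SD, with initial intensity B-score within 5 SD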
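System: CHO-K1 cells stably expressing KCNQ1 / Medium: assay buffer for compound exposure, DMSO matched across wells / Reagent: thallium- and potassium-containing depolarizing buffer / Compound: one concentration, matched DMSO / Incubation: 20 min compound pretreatment at room temperature / Measured by: kinetic FluxOR fluorescence, 10 s baseline plus 110 s post-stimulus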
KCNQ1 inh – inhibitors of human KCNQ1 potassium channel | hit rate 1.3% among 310,000 | CHO-K1 KCNQ1, FluxOR thallium flux fluorescence; hits give high values | P51787 | B-score at 10 µM | AID 2642;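 active = compounds whose thallium flux B-score, printed positive for inhibition, exceeds three library SD while starting fluorescence stays within three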;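 also: channel opened by potassium depolarization with thallium stimulus after 20 min compound exposure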
KCNK9 block – inhibitors of human KCNK9 two-pore domain potassium channel; HEK293 KCNK9, FluxOR thallium flux fluorescence; hits give low values; B-score at 10 µM; hit rate 1.2% among 310,000; AID 488922;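 active = ratio B-score over 3 SD below the library mean, with starting fluorescence within 5 SD of its mean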;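 also: negative B-score means less thallium flux so channel inhibition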
Target sequence (Q9NPC2 whole entry, looked up, the tested form may be a part): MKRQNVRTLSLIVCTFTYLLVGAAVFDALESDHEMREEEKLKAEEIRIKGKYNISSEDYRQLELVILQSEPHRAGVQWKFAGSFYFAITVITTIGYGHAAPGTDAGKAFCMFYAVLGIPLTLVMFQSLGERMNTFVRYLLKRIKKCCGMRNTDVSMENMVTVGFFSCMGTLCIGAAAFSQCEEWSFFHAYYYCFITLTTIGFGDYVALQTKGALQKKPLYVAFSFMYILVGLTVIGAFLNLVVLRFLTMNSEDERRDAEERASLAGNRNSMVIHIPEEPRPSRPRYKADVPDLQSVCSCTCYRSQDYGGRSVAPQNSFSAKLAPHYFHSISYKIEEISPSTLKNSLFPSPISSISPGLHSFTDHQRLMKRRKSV
Kir21 block – Kir2.1 (mouse) channel inhibition; HEK293-Kir2.1, FluxOR thallium flux fluorescence; hits give low values; hit rate 0.85% among 310,000; AID 1672; P35561; B-score at 10 µM;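 active = fluorescence ratio B-score at or below minus 3 SD of library scores, with starting-brightness B-score within 2 SD, cut at about -4.2 in these data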;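 also: channel flux triggered by added potassium and thallium sulfate stimulus; B-score of peak minus minimum fluorescence over baseline after thallium stimulus; more negative B-score means stronger Kir2.1 block with less thallium influx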
KCNK3 block – human KCNK3 channel inhibition, primary screen; B-score at 10 µM; CHO-KCNK3 thallium flux, FluxOR fluorescence; hits give low values; O14649; hit rate 0.84% among 340,000;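 active = B-score under library mean minus 4 SD, starting fluorescence ratio at most library mean plus 5 SD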;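 also: more negative B-score means stronger inhibition of thallium flux through KCNK3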
hERG protect – hERG (human) protection from proarrhythmic block; Q12809; CHO-hERG, FluxOR thallium flux, dofetilide IC70 present; activation (rescue from dofetilide block), less the hit threshold, % at 10 µM; hit rate 0.51% among 310,000;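 active = activation above the mean of controls blocked by dofetilide plus 5 SD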;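 also: thallium influx through hERG after potassium depolarization seen as dye fluorescence rise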
KCNK9 block conf – confirmation of human KCNK9 potassium channel inhibitors; shares compounds with KCNK9 block; HEK293 KCNK9 cells, FluxOR thallium flux fluorescence; inhibition, % at 10 µM; hit rate 43% among 4,900; AID 492992;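 active = thallium signal inhibited by more than 5 SD of the compound-free buffer control wells, on both duplicate plates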;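 also: 0% = assay buffer control wells without compound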
Kir21 sel – tests whether KCNK9 modulators also affect mouse Kir2.1 | AID 492993 | hit rate 4% among 4,900 | inhibition, % at 10 µM | shares compounds with KCNK9 block | Kir2.1 cells, FluxOR thallium flux fluorescence;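 active = thallium signal drop more than 5 SD beyond the mean of the no-compound control wells, seen in both duplicate plates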;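 also: signal is fluorescence rise after thallium addition divided by baseline fluorescence; plate controls were assay buffer only for no effect and full block by chlorpromazine control for full effect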
HEK293 Tl ctr – second check of KCNK9 modulator effects in non-induced HEK293 cells. FluxOR thallium flux. hit rate 40% among 4,900. inhibition, % at 10 µM. AID 492997. shares compounds with KCNK9 block;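 active = thallium signal drop beyond 5 SD of the untreated control mean, on both duplicate plates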;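 also: plate controls were buffer only IC0 wells for no effect and SID17386958 at its maximal inhibitory level for full effect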
Starred values were filed as active, the others as inactive; i = inactive; · = no result given.

SMILES | KCNQ1 act | KCNQ1 inh | KCNK9 block | Kir21 block | KCNK3 block | hERG protect | KCNK9 block conf | Kir21 sel | HEK293 Tl ctr
CN(CCCC1CCCC1)C(=O)c1cc(COc2c(F)cccc2F)on1 | i | i | i | -0.73 | i | -8 | i | i | 22%*
CC1=NN(C(=O)COc2ccc(C)c(C)c2)C(O)(c2ccc(Cl)cc2)C1 (stereo not given) | i | i | -14* | -0.4 | i | -5 | 50%* | i | 35%*
Cc1c(C(=O)NCCSCc2c(F)cccc2Cl)cnn1-c1ccc(Cl)cc1 | i | i | i | -1.1 | i | -10 | i | i | i
CC(C)(C)n1nnnc1C(c1cccc(C#N)c1)N1CCC(Cc2ccccc2)CC1 (stereo not given) | i | i | -18* | -0.56 | -11* | -8 | 60%* | i | 34%*
COC(=O)/N=C(/Cc1ccc(OC)cc1)c1ccc(OC)cc1 | i | i | i | 0.33 | i | 0 | i | i | i
CCc1ccc(/C=C2/SC(=S)N(CCC(=O)Nc3cccnc3)C2=O)cc1 | i | i | i | 0.44 | i | -4 | · | · | ·
CCN1C(=O)C2(Nc3ccccc3-c3nc4ccccc4n32)c2cc(OC)ccc21 (stereo not given) | i | i | -15* | -1.2 | i | -13 | 58%* | i | 24%*
Oc1ccccc1C1=Nc2ccccc2N=C(c2cccs2)C1 | i | i | -10* | 0.05 | i | -24 | 42%* | i | 34%*
COc1ccc(/C=N/NC(=O)c2csc(-n3nc(C)cc3C(F)(F)F)n2)cc1 | i | i | -10* | 1.8 | i | -12 | i | i | 26%*
Cc1ccc(C2CC(c3ccccc3)=NN2c2ccccc2)o1 (stereo not given) | i | 8* | -9.1* | -1.6 | i | -12 | 41%* | i | 30%*
CN(Cc1ccccc1)C(=O)C1CCN(S(=O)(=O)c2cccc3nonc23)CC1 | i | i | i | 1.9 | i | -7 | · | · | ·
CC(C)Cn1c(CCCNC(=O)c2ccco2)nc2ccccc21 | i | i | i | -3.9 | i | -7 | · | · | ·
CCOc1cc(/C=N/O)ccc1OCc1ccc(F)cc1 | i | i | i | -0.79 | i | -4 | · | · | ·
CCn1cc(/C=N\NC(=O)c2ccc3c(c2)c(C)c(C)n3Cc2ccccc2)c(C)n1 | i | i | -19* | -1.3 | i | -3 | 68%* | i | 27%*
COCCn1c(SCC(=O)NCC2CCCO2)nc2c([nH]c3ccccc32)c1=O (stereo not given) | i | i | i | 1.2 | i | -4 | · | · | ·
CCCCSc1nc(SCC(=O)NCc2ccco2)c2c3c(sc2n1)COC(C)(CC)C3 (stereo not given) | i | i | i | -1.3 | i | -21 | i | i | i
O=C(COC(=O)c1ccc(Cl)c(Cl)c1)NC1CCCC1 | i | i | i | 0.78 | i | -5 | · | · | ·
COc1ccc(OC)c(NC(=O)C(Sc2ccccc2)c2ccccc2)c1 (stereo not given) | i | i | -11* | -1.5 | i | -8 | 58%* | i | 46%*
COc1ccc(NC(=O)CSc2nc3ccccc3nc2N2CCCC2)cc1 | i | i | i | 0.23 | i | -5 | i | i | i
Cc1ccc2oc(C(=O)N(C)Cc3ccc(C)o3)c(C)c2c1 | i | i | i | -1.4 | i | -7 | i | i | 25%*
CN(C(=O)c1ccc(NC(=O)Cc2ccc(NC(=O)C3CCCN(C(=O)C4CC4)C3)cc2)cc1)C1CCCC1 (stereo not given) | · | · | · | · | i | · | · | · | ·
O=C(CSc1nnnn1-c1cccc(F)c1)NC1CC1 | · | · | · | · | i | · | · | · | ·
O=C(NCCc1ccc(F)cc1)Nc1ccc([N+](=O)[O-])cc1 | i | i | i | 1.6 | i | -16 | · | · | ·
C/C(=N\Nc1nc2ccccc2s1)c1ccc(Br)s1 | 10* | i | i | 1.1 | i | 2 | i | i | i
COc1c(C)cc(Br)cc1C(=O)NC(=S)Nc1ccc(Cl)c(C(=O)O)c1 | i | i | i | 0.63 | i | -5 | i | i | i
SMILES | KCNQ1 act | KCNQ1 inh | KCNK9 block | Kir21 block | KCNK3 block | hERG protect | KCNK9 block conf | Kir21 sel | HEK293 Tl ctr
CC(C)(C)OC(=O)NCc1ccc(CNC(=O)c2[nH]cnc2C(=O)NC2CCN(C(=O)OC(C)(C)C)CC2)cc1 | · | · | · | · | i | · | · | · | ·
COc1cc(OC)cc(-c2cc3nc4c(c(N5CCN(c6ncccn6)CC5)n3n2)CCCC4)c1 | i | i | -8.3* | 1.3 | -10* | -10 | 31%* | i | 34%*
CCOCCCn1c(=S)[nH]c2cc(C(=O)N3CCN(c4ccccc4)CC3)ccc2c1=O | i | i | i | 2.9 | i | -4 | · | · | ·
FC(F)Sc1ccc(NC(=S)NC2CCC(NC(=S)Nc3ccc(SC(F)F)cc3)CC2)cc1 (stereo not given) | i | i | i | 1.2 | i | -5 | · | · | ·
Cc1ccc(S(=O)(=O)N(Cc2ccccc2)c2ccccc2C(=O)Nc2ccccc2C(=O)NCc2ccco2)cc1 | i | 8* | -9.6* | 0.01 | i | -8 | i | i | 34%*
O=C(NC1CC(=O)N(c2ccc(F)cc2)C1)C(=O)c1c[nH]c2ccccc12 (stereo not given) | i | i | i | 0.34 | i | -9 | · | · | ·
O=C1C(Cc2ccccc2)Nc2ncnc(N3CCc4ccccc4C3)c2N1Cc1ccc(Cl)cc1 (stereo not given) | i | i | -10* | 0.11 | i | -11 | 46%* | i | 36%*
N/C(CC(=O)Nc1ccc(F)cc1F)=N\OC(=O)c1cccs1 | i | i | i | 0.18 | i | -6 | i | i | i
CCC(C)Sc1ccc(-c2nc3ccccn3c2NCc2ccccc2)cc1OC (stereo not given) | · | · | · | · | i | · | · | · | ·
Cn1cc(CN2CCN(c3ccccc3)CC2)c2ccccc21 | i | i | i | -2.2 | i | -10 | i | i | i
COc1cc([N+](=O)[O-])ccc1NC(=O)CN1C(=O)NC2(CCCCC2C)C1=O (stereo not given) | · | · | · | · | i | · | · | · | ·
O=c1[nH][nH]c(-c2ccccc2O)c1C(C[N+](=O)[O-])c1ccc(Br)cc1 (stereo not given) | i | i | i | -2.9 | i | -13 | · | · | ·
COc1cc(C)c(C(=O)Oc2cc(C)c(C(=O)O)c(O)c2C)c(O)c1C(=O)O | i | i | i | -1.1 | i | -3 | · | · | ·

Screening data as filed in PubChem BioAssay.
